Assay results: publication PMC4465239 (Journal of autoimmunity, 2013)
Like-named read-outs stand apart in the source and are kept apart here. Where no end group is shown, it is not given here. fluorescein = fluorescein label at the C-terminus

B1: BDC-2.5 mimotope peptide … (peptide)
peptide: AHHPIWARMDA-fluorescein
B2: IL-2: recombinant mouse IL-2 (protein, UniProt P04351 21-169, looked up)
Interleukin-2: APTSSSTSSSTAEAQQQQQQQQQQQQHLEQLLMDLQELLSRMENYRNLKLPRMLTFKFYLPKQATELKDLQCLEDELGPLRHVLDLTQSKSFQLEDAENFISNIRVTVVKLKGSDNTFECQFDDESATVVDFLRRWIAFCQSIISTSPQ
B3: YPDV MHC variant peptide … (peptide)
peptide: AHYPIPADMDV-fluorescein

Columns and labels:
I-A^g7 = assay: Half life of peptide:MHC interaction; type: binding, mouse; details: HPSEC, 37°C
Summary of the method: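 I-Ag7 monomer (1 µM) was loaded with 10 µM C-terminally fluoresceinated peptide for 24–72h at 37°C in 100mM citrate phosphate pH 5, 0.2% NP-40, 0.02% azide, 10mM EDTA and protease inhibitors. Free peptide was removed on a BSA-blocked G-50 spin column, and 2mM unlabelled competitor peptide was added. Samples dissociated at 37°C, were resolved by size-exclusion HPLC with fluorescence detection, and t½ = ln2/decay slope.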

BDC-2.5 T cells [1] = assay: Proliferation of anergized cells with or without exogenous IL-2; type: cell-based, mouse; details: for proliferation on mimotope rechallenge with IL-2: with 3.5ng/well recombinant IL-2, mimotope+IL-2 vs. variant+IL-2 p=0.001; for proliferation on mimotope rechallenge without IL-2: without exogenous IL-2, mimotope vs. variant p=0.05
Summary of the method: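 Anergy was induced as follows: 14 d with 1µM mimotope, then 14 d with 1µM mimotope or 10µM variant plus irradiated APC. Cells were rechallenged with irradiated syngeneic splenocytes and graded mimotope, with or without 3.5ng/well recombinant mouse IL-2, for 48h at 37°C. [3H]thymidine (0.4µCi/well) was added for a further 18h. Stimulation index = stimulated CPM/unstimulated CPM. One-way ANOVA with Bonferroni post test.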

BDC-2.5 T cells [2] = type: cell-based, mouse
Summary of the method: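 BDC-2.5 splenocytes were primed 14 d with 1µM mimotope, Ficoll-purified, then restimulated 14 d with irradiated (3000 rad) syngeneic splenocytes plus 1µM mimotope or 10µM variant. They were then challenged with graded mimotope and irradiated splenocytes at 37°C. After 48h, 0.4µCi/well [3H]thymidine was added and incorporation counted 18h later. Four independent experiments in duplicate; mean ± SEM; Student's t test.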

[3] = target: I-A^g7 monomer (class II MHC of the NOD mouse) (mouse (NOD)); assay: SEC

| Molecule | stability of complex with I-A^g7 (I-A^g7) | proliferation on mimotope rechallenge with IL-2 (BDC-2.5 T cells [1]) | proliferation on mimotope rechallenge without IL-2 (BDC-2.5 T cells [1]) | half life of the peptide:MHC complex [3] [h] | other results |
| --- | --- | --- | --- | --- | --- |
| AHHPIWARMDA [mimotope, reference compound] | extremely stable complex | maintained a normal dose response to agonist stimulation | typical proliferation profile |  | background proliferation with IL-2, no peptide rechallenge (BDC-2.5 T cells [1]; cells not stimulated with peptide, plus 3.5ng/well recombinant IL-2): increased background proliferation |
| AHYPIPADMDV [YPDV] | much less stable complex | did not exhibit proliferation above background | little proliferation above background |  | induction of anergy (BDC-2.5 T cells [2]): sufficient to induce an anergic phenotype; induction of anergy (BDC-2.5 T cells [2]; listed as MHC variant peptide): can induce anergy in BDC-2.5 T cells |
| B1 |  |  |  | > 36 |  |
| B2 |  |  |  |  | rescue of proliferation of anergized T cells by IL-2 (BDC-2.5 T cells [1]; exogenous recombinant IL-2, 3.5ng/well): does not rescue proliferation of anergized T cells |
| B3 |  |  |  | 4 |  |
